ChEMBL document CHEMBL3102735, “Enhancing the pharmacodynamic profile of a class of selective COX-2 inhibiting nitric oxide donors” (Bioorg Med Chem, 2014)

Key:
Mus musculus [1] = experiment: Antihyperalgesic activity in Swiss albino mouse assessed as reduction in carrageenan-induced inflammation at 20 mg/kg, po after 30 mins relative to control; type: functional; parameters: scale not given: the % may be the effect or the level left
[2] = Clearance in Wistar rat at 10 mg/kg, iv by LC-MS/MS analysis; type: ADME, organism-based; parameters: dose 10 mg/kg, route intravenous; conditions: in vivo
How it was run: (§1)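 Male Han Wistar rats, three per route, single 10 mg/kg/5 mL dose iv or po in 5% DMSO, 5% Cremophor EL, 0.1% Tween 80 in 150 mM phosphate buffer pH 7. Jugular-vein blood sampled, plasma methanol-precipitated, parent and hydroxy metabolite quantified by LC–MS/MS in positive ESI MRM mode (LLOQ 1–15 ng/mL).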

Mus musculus [3] = experiment: Antihyperalgesic activity in Swiss albino mouse assessed as reduction in carrageenan-induced inflammation at 40 mg/kg, po after 120 mins relative to control; type: functional; parameters: scale not given: the % may be the effect or the level left
Liver [4] = experiment: Induction of nitric oxide production in Wistar rat liver homogenate assessed as NOx level at 1 mM; type: functional, tissue-based; conditions: TDE = time-dependent effect
Liver [5] = experiment: Induction of nitric oxide production in Wistar rat liver homogenate assessed as nitrate level at 1 mM after 1 to 150 mins; type: functional, tissue-based
[6] = biological target: Prostaglandin G/H synthase 1 (Homo sapiens, UniProt P23219); experiment: Inhibition of COX-1 in human whole blood assessed as thromboxane B2 production by RIA
Sequence of Prostaglandin G/H synthase 1 (P23219 whole entry): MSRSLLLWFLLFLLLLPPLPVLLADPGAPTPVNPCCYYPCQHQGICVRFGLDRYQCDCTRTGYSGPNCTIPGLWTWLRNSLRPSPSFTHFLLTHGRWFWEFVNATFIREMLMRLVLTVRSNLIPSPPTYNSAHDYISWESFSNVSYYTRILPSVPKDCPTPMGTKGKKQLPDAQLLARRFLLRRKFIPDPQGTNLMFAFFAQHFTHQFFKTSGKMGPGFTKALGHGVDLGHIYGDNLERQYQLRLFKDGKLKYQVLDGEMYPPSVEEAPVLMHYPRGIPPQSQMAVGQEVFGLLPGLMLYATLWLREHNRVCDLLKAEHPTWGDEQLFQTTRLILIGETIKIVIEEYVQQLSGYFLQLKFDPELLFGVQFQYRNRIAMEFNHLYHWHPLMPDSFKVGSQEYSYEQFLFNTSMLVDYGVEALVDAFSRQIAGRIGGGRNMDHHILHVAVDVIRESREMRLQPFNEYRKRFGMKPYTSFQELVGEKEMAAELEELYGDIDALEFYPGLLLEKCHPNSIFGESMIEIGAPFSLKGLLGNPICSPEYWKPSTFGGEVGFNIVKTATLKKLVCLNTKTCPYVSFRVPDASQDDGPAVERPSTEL

Mus musculus [7] = experiment: Analgesic activity in Swiss albino mouse assessed as reduction of acetic acid-induced writhing at 10 mg/kg, po measured every 10 mins after 5 mins of administration relative to control; type: functional; parameters: scale not given: the % may be the effect or the level left
How it was run: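 Male Swiss albino mice (23–25 g), compound given orally in CMC vehicle; writhing induced by 0.6% acetic acid (10 mL/kg) ip. Stretching movements counted for 10 min, starting 5 min after administration; percent reduction versus CMC-treated animals.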

[8] = Stability of the compound in phosphate buffer saline assessed as compound remaining at pH 7.4 after 30 mins by LC-MS/MS analysis; type: physicochemical; conditions: read-out: Stability
How it was run: (§2)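 1 mM DMSO stock added to 0.01 M PBS (pH 7.4) or 0.05 M simulated gastric fluid without pepsin (pH 1.5 with HCl); incubated in hybridisation oven; aliquots at 0, 30, 60, 120 min quenched with ice-cold acetonitrile containing internal standard; parent remaining (%) measured.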

[9] = Stability of the compound in phosphate buffer saline assessed as compound remaining at pH 7.4 after 60 mins by LC-MS/MS analysis; type: physicochemical; conditions: read-out: Stability; how it was run: as §2
[10] = Metabolic stability in Sprague-Dawley rat plasma assessed as compound remaining after 120 mins by LC-MS/MS analysis; type: ADME, cell-free; conditions: read-out: Stability
How it was run: (§3)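 Compound (12 µL of 1 mM DMSO solution into 588 µL medium) incubated in PBS pH 7.4, pepsin-free SGF pH 1.5, or EDTA rat plasma. Aliquots taken at 0, 30, 60, 120 min and quenched with ice-cold acetonitrile containing internal standard; parent remaining as percent.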

[11] = biological target: T1, Prostaglandin G/H synthase 2 (Mus musculus) (UniProt Q05769); experiment: Inhibition of LPS-induced COX-2 in mouse J774 cells using arachidonic acid as substrate assessed as inhibition of prostaglandin E2 production at 10 uM preincubated for 15 mins followed by substrate addition measured after 30 mins by RIA; type: cell-based
T1 sequence (whole entry): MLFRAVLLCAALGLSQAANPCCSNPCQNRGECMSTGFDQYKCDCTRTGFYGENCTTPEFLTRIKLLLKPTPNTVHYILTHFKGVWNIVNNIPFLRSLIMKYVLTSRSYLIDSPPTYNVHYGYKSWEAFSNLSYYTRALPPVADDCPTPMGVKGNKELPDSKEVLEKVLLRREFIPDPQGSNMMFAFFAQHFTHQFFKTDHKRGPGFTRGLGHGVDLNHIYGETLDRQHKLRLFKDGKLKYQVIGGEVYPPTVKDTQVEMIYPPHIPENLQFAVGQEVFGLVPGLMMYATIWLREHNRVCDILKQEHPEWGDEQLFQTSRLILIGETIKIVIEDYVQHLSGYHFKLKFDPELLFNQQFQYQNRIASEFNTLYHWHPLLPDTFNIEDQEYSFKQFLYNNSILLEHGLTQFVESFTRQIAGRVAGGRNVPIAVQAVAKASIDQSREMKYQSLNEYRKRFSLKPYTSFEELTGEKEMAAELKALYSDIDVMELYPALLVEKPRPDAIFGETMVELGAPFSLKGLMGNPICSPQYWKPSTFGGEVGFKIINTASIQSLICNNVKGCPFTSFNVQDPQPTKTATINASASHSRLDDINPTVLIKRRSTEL

Rattus norvegicus = experiment: Drug metabolism in Wistar rat plasma assessed as 2-(1-(4-fluorophenyl)-2-methyl-5-(4-(methylsulfonyl)phenyl)-1H-pyrrol-3-yl)-N-(2-hydroxyethyl)acetamide metabolite at 10 mg/kg, iv up to 6 hrs by LC-MS/MS analysis; type: ADME, organism-based; parameters: dose 10 mg/kg, route intravenous; conditions: in vivo; how it was run: as §1
[12] = Solubility of the compound in phosphate buffer saline at pH 7.4 after 90 mins by HPLC analysis; type: physicochemical
How it was run: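 DMSO stock (20 mM) diluted 2 µL into 198 µL PBS 0.01 M pH 7.4 or pepsin-free SGF 0.05 M pH 1.5, duplicate wells, shaken 90 min at 300 rpm. Filtrates analysed by HPLC with photodiode-array detection against seven-point standards (1–200 µM).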

[13] = biological target: T2, Prostaglandin G/H synthase 2 (Homo sapiens, UniProt P35354); parameters: species or system Blood
T2 sequence (P35354 whole entry): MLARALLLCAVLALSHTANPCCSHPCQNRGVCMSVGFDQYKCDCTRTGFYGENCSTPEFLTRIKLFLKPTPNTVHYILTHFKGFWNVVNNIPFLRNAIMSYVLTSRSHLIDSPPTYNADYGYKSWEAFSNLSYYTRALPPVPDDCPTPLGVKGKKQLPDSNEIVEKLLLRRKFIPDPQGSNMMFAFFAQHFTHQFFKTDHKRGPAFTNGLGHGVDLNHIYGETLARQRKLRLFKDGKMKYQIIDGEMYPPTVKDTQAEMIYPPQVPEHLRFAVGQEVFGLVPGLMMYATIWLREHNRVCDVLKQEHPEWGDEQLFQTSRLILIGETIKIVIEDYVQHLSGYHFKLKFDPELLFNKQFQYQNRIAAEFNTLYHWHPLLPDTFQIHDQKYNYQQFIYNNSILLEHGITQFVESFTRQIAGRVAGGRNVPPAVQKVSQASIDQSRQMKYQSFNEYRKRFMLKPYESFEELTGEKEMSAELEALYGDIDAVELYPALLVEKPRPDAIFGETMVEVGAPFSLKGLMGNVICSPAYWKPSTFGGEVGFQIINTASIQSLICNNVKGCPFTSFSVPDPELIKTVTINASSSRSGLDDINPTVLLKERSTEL

Mus musculus [14] = experiment: Antihyperalgesic activity in Swiss albino mouse assessed as reduction in carrageenan-induced inflammation at 40 mg/kg, po after 30 mins relative to control; type: functional; parameters: scale not given: the % may be the effect or the level left
Mus musculus [15] = experiment: Antihyperalgesic activity in Swiss albino mouse assessed as reduction in carrageenan-induced inflammation at 40 mg/kg, po after 60 mins relative to control; type: functional; parameters: scale not given: the % may be the effect or the level left
[16] = Stability of the compound in phosphate buffer saline assessed as compound remaining at pH 7.4 after 120 mins by LC-MS/MS analysis; type: physicochemical; conditions: read-out: Stability; how it was run: as §3
Liver [17] = experiment: Induction of nitric oxide production in Wistar rat liver homogenate assessed as nitrite level at 1 mM; type: functional, tissue-based; conditions: TDE = time-dependent effect

Cc1c(CC(=O)NCCO[N+](=O)[O-])cc(-c2ccc(S(C)(=O)=O)cc2)n1-c1ccc(F)cc1
Activity (Mus musculus [1]): 28% | clearance [2]: 10 mL/min | Activity (Mus musculus [3]): 0% | Activity (Liver [4]): tde | Activity (Liver [5]): 38.3 µM | IC50 [6]: 0.6 µM | Activity (Mus musculus [7]): 63% | remaining at 0.5 h [8]: 100% | remaining at 1 h [9]: 100% | remaining at 2 h [10]: 100% | inhibition [11]: 100% | Drug metabolism (Rattus norvegicus): Active | solubility at 1.5 h [12]: > 200 µM | IC50 [13]: 1.7 µM | Activity (Mus musculus [14]): 32% | Activity (Mus musculus [15]): 60% | remaining at 2 h [16]: 100% | Activity (Liver [17]): tde
